Experimental findings from ChEMBL document CHEMBL4422612, “Small Molecule Inhibitor that Stabilizes the Autoinhibited Conformation of the Oncogenic Tyrosine Phosphatase SHP2” (J Med Chem, 2019) are described below.

Positions count from the first letter of the chain named.

Experiment [1] deals with T1, Tyrosine-protein phosphatase non-receptor type 11 (Homo sapiens) (UniProt Q06124).
T1 sequence (whole entry): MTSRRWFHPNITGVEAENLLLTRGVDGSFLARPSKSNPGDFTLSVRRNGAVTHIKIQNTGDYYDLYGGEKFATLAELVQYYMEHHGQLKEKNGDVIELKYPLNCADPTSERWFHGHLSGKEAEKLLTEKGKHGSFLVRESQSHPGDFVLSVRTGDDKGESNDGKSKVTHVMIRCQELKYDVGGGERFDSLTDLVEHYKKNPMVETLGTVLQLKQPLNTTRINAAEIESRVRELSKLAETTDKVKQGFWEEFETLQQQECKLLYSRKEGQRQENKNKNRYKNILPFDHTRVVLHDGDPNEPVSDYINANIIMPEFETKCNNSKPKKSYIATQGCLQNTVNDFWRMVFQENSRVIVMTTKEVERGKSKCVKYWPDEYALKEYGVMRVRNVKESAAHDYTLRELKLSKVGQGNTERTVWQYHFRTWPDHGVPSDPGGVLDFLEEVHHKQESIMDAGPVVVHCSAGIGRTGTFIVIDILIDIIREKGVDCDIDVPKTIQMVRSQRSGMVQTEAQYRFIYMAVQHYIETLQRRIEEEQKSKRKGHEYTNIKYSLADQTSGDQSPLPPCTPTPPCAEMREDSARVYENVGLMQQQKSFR
The experiment can be described thus: Ratio of IC50 for inhibition of recombinant full length human GST-tagged SHP2 PTP domain using pNPP as substrate pre-incubated for 15 mins before pNPP substrate addition and measured after 15 mins to IC50 for inhibition of wild type recombinant human SHP2 using H-Glu-Phe-pTyr-Ala-Glu-Val-Gly-Arg-Ser-Pro-Pro-Asp-Pro-Ala-Lys as substrate preincubated for 30 mins followed by substrate addition and measured after 30 mins by Malachite Green-reagent based assay.

For experiment [2], the target named is T2, Tyrosine-protein phosphatase non-receptor type 11 (Mus musculus) (UniProt P35235).
T2 sequence (whole entry): T1 sequence (whole entry) with M450V, A550V, K590R
The experiment can be described thus: Inhibition of SHP2 in mouse Ba/F3 cells assessed as reduction in IL3-stimulated AKT phosphorylation pretreated for 4 hrs followed by IL3 stimulation and measured after 5 to 60 mins by Western blot analysis. The class given is cell-based. The method, boiled down:
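Ba/F3 cells starved overnight in serum- and cytokine-free RPMI1640. Treated with 20 µM compound for 4 h, then IL-3 (2 ng/mL) for the indicated times. RIPA lysates (50 µg) immunoblotted for p-Erk, p-Akt, p-Jak2 and p-Stat5, then reprobed for total proteins. Representative of three experiments.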

`CCOc1cc(O)c(C(=O)/C=C/c2ccc(Cl)cc2Cl)cc1CN1CCC=C(n2c(=O)[nH]c3ccccc32)C1`: the Ratio IC50 in experiment [1] was over 2. The inhibition result in experiment [2] is “Dose-dependent effect”.
